Compound activity: PubChem, The Scripps Research Institute Molecular Screening Center
This is a sample that favours compounds with a hit; in the whole collection about 2.7% have one here.
OX1R antag-1: antagonists of human orexin 1 receptor (OX1R); OX1R-expressing cells, FRET antagonist read-out; O43613; 1.8% of 330,000 active; inhibition, % at 6.6 µM; in the data active = inhibition mostly above about 38%, no sharp cut-off; inactive = mostly below about 40%;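 also: 0% = agonist challenge alone and 100% = reference antagonist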
OXTR ag: agonists of human oxytocin receptor | CHO-OTR cells, Fluo-8 calcium fluorescence; normalized: DMSO 0%, oxytocin 100% | activation, % at 3 µM | 0.32% of 320,000 active | AID 2435;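 active = activation above the mean of all tested compounds plus 3 SD, cutoff set per screening run, cut at about 20% in these data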;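 also: peak over basal fluorescence ratio from a 100 s FLIPR kinetic read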
V1aR counter: activates human V1a receptor in oxytocin agonist counter-screen; 0.25% of 320,000 active; AID 2797; CHO-V1R cells, Fluo-8 calcium fluorescence, agonist mode; 0% DMSO, 100% 3 nM vasopressin; activation, % at 3 µM; P37288;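 active = activation above the mean activation of all tested compounds plus 3 SD, per screening run, cut at about 20% in these data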;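 also: signal is peak over basal fluorescence ratio across a 100 second FLIPR read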
Target sequence (P37288 whole entry, looked up): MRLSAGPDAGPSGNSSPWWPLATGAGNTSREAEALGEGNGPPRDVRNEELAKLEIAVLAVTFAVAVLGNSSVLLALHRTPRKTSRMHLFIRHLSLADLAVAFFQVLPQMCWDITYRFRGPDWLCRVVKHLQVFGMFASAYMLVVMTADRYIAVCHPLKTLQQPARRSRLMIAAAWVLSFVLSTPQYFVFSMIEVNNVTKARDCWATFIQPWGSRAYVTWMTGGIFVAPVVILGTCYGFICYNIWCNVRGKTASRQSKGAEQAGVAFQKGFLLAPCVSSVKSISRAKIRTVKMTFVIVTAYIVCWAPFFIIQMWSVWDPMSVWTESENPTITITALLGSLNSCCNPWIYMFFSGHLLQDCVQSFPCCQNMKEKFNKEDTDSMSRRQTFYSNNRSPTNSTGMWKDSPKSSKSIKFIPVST
OXTR potentiate: potentiators of human oxytocin receptor; CHO-OTR cells, Fluo-8 calcium fluorescence, potentiator mode; 0% = oxytocin EC15, 100% = EC100; 0.061% of 320,000 active; P30559; activation, % at 3 µM;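 active = activation above that plate's cutoff, the mean activation of tested compounds plus 3 SD, cut at about 6.6% in these data, passing the limit was not always enough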;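 also: 100% uses oxytocin at 75 nM as the full agonist control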
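Assay system: CHO-OTR cells, human receptor / Also added: oxytocin at about EC15, sub-maximal agonist stimulus / Dosing: single dose, 3.0 µM nominal final compound concentration / Incubation: 6 min pre-incubation, 100 s read / Technique: Fluo-8 calcium dye fluorescence / Read-out: % activation vs EC15 and EC100 oxytocin / Benchmarks: EC15 oxytocin low, 75 nM oxytocin high / Replicates: singlicate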
CHO parental Ca: counter-screen for OX1R antagonists: effect in parental CHO cells | inhibition, % at 5.6 µM | 0.63% of 330,000 active | parental CHO-K1, ATP-induced calcium, Fluo-8 fluorescence;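 active = inhibition above that plate's mean sample inhibition plus 3 SD, cut at about 26% in these data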;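 also: 0% = ATP-challenged DMSO wells and 100% = DMSO wells without ATP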
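material = parental CHO cells | also added = ATP as calcium-mobilizing challenge | dosing = single point at 5.6 µM | detection = intracellular calcium via Fluo-8 no-wash fluorescent dye | read-out = % inhibition | benchmarks = low control ATP plus DMSO, high control DMSO only | repeats = one well per compound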
OX1R antag-2: human HCRTR1 antagonism; inhibition, % at 5 µM; AID 434989; CHO/OX1R cells, Fluo-8 calcium fluorescence, orexin A; 0.43% of 330,000 active;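 active = inhibition above its plate's threshold, mean inhibition of all tested compounds on the plate plus 3 SD, cut at about 37% in these data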;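 also: 0% = orexin A challenge wells and 100% = SB-334867-A antagonist wells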
OX1R Fluo8 conf: OX1R (human) antagonism, confirmed; CHO/OX1R cells, orexin A calcium Fluo-8 fluorescence; inhibition, % at 5 µM; 38% of 1,100 active; shares compounds with OX1R antag-2; in the data active = inhibition above about 29%;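 also: 0% = agonist challenge alone and 100% = reference antagonist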
CHO Ca triplic: signal in parental CHO cells, OX1R antagonist counter-screen. 9.3% of 1,100 active. inhibition, % at 5.6 µM. shares compounds with OX1R antag-2. parental CHO-K1, ATP-induced calcium, Fluo-8 fluorescence;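 active = inhibition above a per-plate limit, the mean inhibition of that plate's test compounds plus 3 SD, cut at about 25% in these data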;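 also: 0% = ATP challenge with DMSO and 100% = DMSO without ATP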
OX1R HTRF confirm: confirmation of human orexin 1 receptor antagonists, HTRF format; shares compounds with OX1R antag-1; OX1R-expressing cells, HTRF antagonist assay; inhibition, % at 6.6 µM; 49% of 1,800 active; AID 492964; in the data active = inhibition above about 55%;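 also: CHO cells expressing OX1R stimulated with orexin A at about EC80; 0% = agonist challenge alone and 100% = reference antagonist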
CHO-K1 HTRF: counter-screen for OX1R antagonists: effect in parental CHO-K1 cells. 48% of 1,800 active. shares compounds with OX1R antag-1. inhibition, % at 6.6 µM. HTRF counterscreen. AID 493232; in the data active = inhibition above about 17%;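 also: 0% = agonist challenge with vehicle and 100% = vehicle alone without agonist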
* hit, by the source's call; . = no result shown.

SMILES | OX1R antag-1 | OXTR ag | V1aR counter | OXTR potentiate | CHO parental Ca | OX1R antag-2 | OX1R Fluo8 conf | CHO Ca triplic | OX1R HTRF confirm | CHO-K1 HTRF
O=C(Nc1ccc2nsnc2c1)N1CCCCCC1 | 87* | 0 | 0 | -9 | -8 | -3 | . | . | 35 | 27*
Cn1c(N)c(C(=O)COC(=O)COc2ccc3ccccc3c2)c(=O)n(C)c1=O | 28 | 4 | 5 | -12 | -4 | -15 | . | . | . | .
COc1ccc(C(=O)/C=C/c2cn(CN3CCN(C)CC3)c3ccccc23)cc1 | 71* | 1 | 0 | -8 | -7 | 25 | 9 | -9 | 33 | 6
CCOc1cc(C(=S)N2CCOCC2)cc(Br)c1OS(=O)(=O)c1ccccc1 | 47* | 0 | 1 | -9 | -16 | 28 | 52* | 6 | 62* | 12
Cc1ccc(C(=O)Nn2c(C)nc3ccccc3c2=O)cc1C | -6 | -2 | -1 | -5 | -5 | -11 | . | . | . | .
COc1ccc(/C=C/c2nc(N)nc(-c3ccccc3O)n2)cc1OC | 87* | 3 | 1 | -13 | -2 | 63* | 70* | -7 | 92* | 6
CC(=O)Nc1ccc(Nc2c3c4c(cccc4n(C)c2=O)C(=O)c2ccccc2-3)cc1 | 28 | 1 | 0 | 1 | -15 | -16 | . | . | . | .
COc1ccc(-n2nc3c(c2NC(=O)C(C)Oc2ccccc2)CS(=O)C3)cc1 (stereo unspecified) | 10 | 1 | 0 | 0 | 1 | -5 | . | . | . | .
Nc1ccc(Nc2ccc([N+](=O)[O-])cc2[N+](=O)[O-])cc1 | 36 | 1 | 1 | -2 | 0 | -15 | . | . | . | .
c1ccc2c(N3CCCCCC3)nc(-c3ccncc3)nc2c1 | 88* | -3 | -1 | -7 | -50 | -20 | . | . | 41 | 8
CS(=O)(=O)c1ccc(NC(=O)CCN2C(=O)NC3(CCCC3)C2=O)cc1 | -4 | 1 | 0 | 2 | -4 | -9 | . | . | . | .
C=CCSC1=C(C#N)C(c2ccccc2Cl)C(C(=O)c2cccs2)C(O)(C(F)(F)F)N1 (stereo unspecified) | 104* | 0 | 2 | -13 | -21 | 42* | 79* | -13 | 89* | 7
Cc1cccc(NC(=O)Nc2ccc(C#N)cc2)n1 | 11 | 2 | 1 | -3 | -16 | -18 | . | . | . | .
CCOC(=O)[C@H]1[C@H]2COc3cc(OC)ccc3[C@@H]2N2C(=O)[C@@H](CO)NC(=O)[C@@]12C | 15 | 0 | 1 | -2 | -9 | -14 | . | . | . | .
O=C(Nc1ccc2nccnc2c1)c1cnccn1 | 132* | 1 | 3 | -10 | -10 | -3 | . | . | 42 | 70*
O=c1c2ccccc2nc2n1-c1ccccc1CCC2 | 7 | -1 | 1 | -5 | -14 | 5 | . | . | . | .
Cc1nc2c(ccc3nc(NC(=O)Cc4cccc5ccccc45)sc32)s1 | 90* | -1 | 0 | -7 | -2 | 56* | 64* | -19 | 90* | 5
COc1ccc(NC(=O)CSc2nc3sc(C)cc3c(=O)n2C)c(OC)c1 | 88* | 7 | 4 | -30 | -8 | 43* | 31* | -16 | 86* | -15
Cc1ccc(Cl)cc1NC(=O)Cn1nc(-c2cccs2)ccc1=O | 98* | 7 | 8 | -13 | 6 | 58* | 24 | -7 | 61* | 4
COc1ccc(S(=O)(=O)N(C)CC(=O)N2CCCC2)cc1OC | -8 | 2 | 0 | -1 | -2 | -15 | . | . | . | .
O=S(=O)(CCOc1ccccc1)c1nc2ccccc2[nH]1 | 86* | 0 | 0 | -2 | -17 | 33 | 15 | -2 | 54 | -1
CCn1c2ccc(F)cc2c2nc3ccccc3nc21 | 95 | -1 | -1 | -6 | -17 | 34 | 27 | -4 | . | .
CCOC(=O)C1=C(COC(=O)/C=C/c2cccc(OC)c2)NC(=O)NC1C (stereo unspecified) | 73* | 3 | 3 | -11 | -17 | 25 | 31* | -5 | 49 | 0
O=C(c1cc2ccccc2oc1=O)N1CCN(S(=O)(=O)c2ccccc2)CC1 | 10 | 0 | 0 | -5 | -7 | -3 | . | . | . | .
O=C(OCc1cccc(C(F)(F)F)c1)c1ccc[nH]c1=O | 6 | 0 | 1 | -6 | -5 | -13 | . | . | . | .
SMILES | OX1R antag-1 | OXTR ag | V1aR counter | OXTR potentiate | CHO parental Ca | OX1R antag-2 | OX1R Fluo8 conf | CHO Ca triplic | OX1R HTRF confirm | CHO-K1 HTRF
Cc1ccc(S(=O)(=O)N(CCCO)CC(O)CON=C2c3ccccc3-c3ccccc32)cc1 (stereo unspecified) | 73* | 0 | 6 | -15 | -6 | 42* | 26 | -4 | 76* | 4
COc1ccc(CCN(Cc2cccs2)S(=O)(=O)c2ccc(-n3cnnn3)cc2)cc1OC | 41 | 1 | 1 | -10 | 7 | -2 | . | . | . | .
CCn1c(SCC(=O)Nc2ccc3c(c2)oc2ccccc23)nnc1-c1ccc(N)cc1 | 84* | -1 | 3 | -10 | -3 | 36 | 37* | -21 | 42 | -14
COCCN(Cc1nc2ccccc2c(=O)[nH]1)C(=O)COc1c(C)cc(Cl)cc1C | 58* | 4 | 5 | -9 | -21 | 39* | 18 | -16 | 70* | -1
O=C(NN=Cc1ccc(N2CCOCC2)s1)c1ccc([N+](=O)[O-])cc1 | 22 | 0 | 0 | 0 | -4 | 7 | . | . | . | .
O=C(Nc1nccs1)C1CCCN1S(=O)(=O)c1ccc(F)cc1 (stereo unspecified) | 75* | 1 | 1 | -4 | -20 | 44* | 8 | -5 | 31 | -5
COC(=O)c1sccc1NC(=O)Nc1cccc(C(C)=O)c1 | 82* | -2 | -1 | -18 | 2 | 13 | . | . | 67* | 8
O=C(N/C(=C\c1cccc(Br)c1)C(=O)N1CCCCC1)c1ccco1 | 22 | 1 | 6 | -10 | -6 | -13 | . | . | . | .
COc1cc(Cl)c(C)cc1Nc1ncccn1 | 82* | -2 | -1 | -2 | -2 | 25 | 24 | -4 | 74* | 8
